From ChEMBL document CHEMBL1147863, “Synthesis, antimicrobial activities and cytogenetic studies of newer diazepino quinoline derivatives via Vilsmeier-Haack reaction” (2007)
Calls of active or inactive are those of the source. The calls are words filed in the database; no cut-off is given here.

Assays:
Fusarium oxysporum [1] = assay: Antifungal activity against Fusarium oxysporum at 2% (w/v) concentration by disc diffusion method; format: functional
In short: (§1)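 Potato dextrose agar plates were seeded with a spore suspension (10⁶ spores/mL). Compounds in acetone at a final 0.5%, 1% or 2% w/v were loaded onto 5 mm filter-paper discs. Plates were incubated at 28 ± 2 °C for four days. Zone diameter was measured after subtracting the acetone-only plate zone, with carbendazim as standard.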

Talaromyces funiculosus [2] = assay: Antifungal activity against Penicillium funiculosum at 0.5% (w/v) concentration by disc diffusion method; format: functional; in short: as §1
Alternaria macrospora [3] = assay: Antifungal activity against Alternaria macrospora at 2% (w/v) concentration by disc diffusion method; format: functional; in short: as §1
Talaromyces funiculosus [4] = assay: Antifungal activity against Penicillium funiculosum at 1% (w/v) concentration by disc diffusion method; format: functional; in short: as §1
Aeromonas hydrophila [5] = assay: Antibacterial activity against Aeromonas hydrophila at 0.5% (w/v) concentration after 24 hrs by disc diffusion method; format: functional
In short: (§2)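 Disc diffusion on nutrient agar (pH 7.5 ± 0.2) swabbed with bacterial culture; compounds dissolved in chloroform at 0.125%, 0.25% or 0.5% w/v, soaked onto 5 mm filter paper discs placed on seeded plates. Incubated 35 ± 2 °C, 24 h; inhibition zone diameter (mm) measured, minus zone from solvent-only plate.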

Aspergillus flavus [6] = assay: Antifungal activity against Aspergillus flavus at 1% (w/v) concentration by disc diffusion method; format: functional; in short: as §1
Aeromonas hydrophila [7] = assay: Antibacterial activity against Aeromonas hydrophila at 0.125% (w/v) concentration after 24 hrs by disc diffusion method; format: functional; in short: as §2
Aeromonas hydrophila [8] = assay: Antibacterial activity against Aeromonas hydrophila at 0.25% (w/v) concentration after 24 hrs by disc diffusion method; format: functional; in short: as §2
Fusarium oxysporum [9] = assay: Antifungal activity against Fusarium oxysporum at 1% (w/v) concentration by disc diffusion method; format: functional; in short: as §1
Alternaria macrospora [10] = assay: Antifungal activity against Alternaria macrospora at 0.5% (w/v) concentration by disc diffusion method; format: functional; in short: as §1
Aspergillus flavus [11] = assay: Antifungal activity against Aspergillus flavus at 0.5% (w/v) concentration by disc diffusion method; format: functional; in short: as §1
[12] = Induction of chromosomal aberration in human peripheral blood leukocytes assessed as number of chromatid breaks at 20 ug/mL after 48 hrs; format: functional, Leukocyte
In short: (§3)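 Leukocytes from venous blood of three healthy non-smoking male donors, cultured at 37 °C for 72 h in McCoy's 5a with AB serum and PHA. Compound in 1% acetone was added at 0, 24 or 48 h after culture initiation (72, 48 or 24 h exposure), with water and acetone controls and triplicate cultures. Colchicine was added before harvest, then KCl hypotonic, fixation and Giemsa staining. Gaps and breaks were counted in 350 metaphases per treatment.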

Fusarium oxysporum [13] = assay: Antifungal activity against Fusarium oxysporum at 0.5% (w/v) concentration by disc diffusion method; format: functional; in short: as §1
Aspergillus flavus [14] = assay: Antifungal activity against Aspergillus flavus at 2% (w/v) concentration by disc diffusion method; format: functional; in short: as §1
Salmonella typhi [15] = assay: Antibacterial activity against Salmonella typhi at 0.125% (w/v) concentration after 24 hrs by disc diffusion method; format: functional, Salmonella enterica subsp. enterica serovar Typhi
In short: (§4)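 Disc diffusion on nutrient agar (pH 7.5 ± 0.2) swabbed with bacteria. Compounds were dissolved in chloroform at a final 0.125%, 0.25% or 0.5% w/v and loaded onto 5 mm filter-paper discs. Plates were incubated at 35 ± 2 °C for 24 h. The inhibition-zone diameter (mm) was reported after subtracting the zone of the solvent-only plate.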

Escherichia coli [16] = assay: Antibacterial activity against Escherichia coli at 0.5% (w/v) concentration by after 24 hrs by disc diffusion method; format: functional; in short: as §2
[17] = Induction of chromosomal aberration in human peripheral blood leukocytes assessed as number of chromatid gaps at 20 ug/mL after 48 hrs; format: functional, Leukocyte; in short: as §3
Escherichia coli [18] = assay: Antibacterial activity against Escherichia coli at 0.25% (w/v) concentration after 24 hrs by disc diffusion method; format: functional; in short: as §2
Talaromyces funiculosus [19] = assay: Antifungal activity against Penicillium funiculosum at 2% (w/v) concentration by disc diffusion method; format: functional; in short: as §1
[20] = Induction of chromosomal aberration in human peripheral blood leukocytes assessed as number of chromatid gaps at 20 ug/mL after 24 hrs; format: functional, Leukocyte; in short: as §3
[21] = Induction of chromosomal aberration in human peripheral blood leukocytes assessed as number of chromatid breaks at 20 ug/mL after 24 hrs; format: functional, Leukocyte; in short: as §3
Salmonella typhi [22] = assay: Antibacterial activity against Salmonella typhi at 0.5% (w/v) concentration after 24 hrs by disc diffusion method; format: functional, Salmonella enterica subsp. enterica serovar Typhi; in short: as §4
Salmonella typhi [23] = assay: Antibacterial activity against Salmonella typhi at 0.25% (w/v) concentration after 24 hrs by disc diffusion method; format: functional, Salmonella enterica subsp. enterica serovar Typhi; in short: as §4
Escherichia coli [24] = assay: Antibacterial activity against Escherichia coli at 0.125% (w/v) concentration after 24 hrs by disc diffusion method; format: functional; in short: as §2
Alternaria macrospora [25] = assay: Antifungal activity against Alternaria macrospora at 1% (w/v) concentration by disc diffusion method; format: functional; in short: as §1

Cc1ccc(C)c2c(Cl)c3c(nc12)C=CNN=C3
inhibition zone (IZ) (Fusarium oxysporum [1]): 15 mm
inhibition zone (IZ) (Talaromyces funiculosus [2]): 5 mm
inhibition zone (IZ) (Alternaria macrospora [3]): 17 mm
inhibition zone (IZ) (Talaromyces funiculosus [4]): 10 mm
inhibition zone (IZ) (Aeromonas hydrophila [5]): 11 mm
inhibition zone (IZ) (Aspergillus flavus [6]): 9 mm
inhibition zone (IZ) (Aeromonas hydrophila [7]): 4 mm
inhibition zone (IZ) (Aeromonas hydrophila [8]): 8 mm
inhibition zone (IZ) (Fusarium oxysporum [9]): 11 mm
inhibition zone (IZ) (Alternaria macrospora [10]): 7 mm
inhibition zone (IZ) (Aspergillus flavus [11]): 4 mm
Activity [12]: 0.3%
inhibition zone (IZ) (Fusarium oxysporum [13]): 4 mm
inhibition zone (IZ) (Aspergillus flavus [14]): 16 mm
inhibition zone (IZ) (Salmonella typhi [15]): 5 mm
inhibition zone (IZ) (Escherichia coli [16]): 9 mm
Activity [17]: 0.9%
inhibition zone (IZ) (Escherichia coli [18]): 5 mm
inhibition zone (IZ) (Talaromyces funiculosus [19]): 17 mm
Activity [20]: 2%
Activity [21]: 0.9%
inhibition zone (IZ) (Salmonella typhi [22]): 14 mm
inhibition zone (IZ) (Salmonella typhi [23]): 9 mm
inhibition zone (IZ) (Escherichia coli [24]): 2 mm
inhibition zone (IZ) (Alternaria macrospora [25]): 11 mm

Cc1cccc2c(Cl)c3c(nc12)C=CNN=C3
inhibition zone (IZ) (Fusarium oxysporum [1]): 10 mm
Activity (Talaromyces funiculosus [2]): inactive
inhibition zone (IZ) (Alternaria macrospora [3]): 10 mm
inhibition zone (IZ) (Talaromyces funiculosus [4]): 3 mm
inhibition zone (IZ) (Aeromonas hydrophila [5]): 11 mm
inhibition zone (IZ) (Aspergillus flavus [6]): 4 mm
inhibition zone (IZ) (Aeromonas hydrophila [7]): 4 mm
inhibition zone (IZ) (Aeromonas hydrophila [8]): 7 mm
inhibition zone (IZ) (Fusarium oxysporum [9]): 6 mm
inhibition zone (IZ) (Alternaria macrospora [10]): 3 mm
inhibition zone (IZ) (Aspergillus flavus [11]): 2 mm
inhibition zone (IZ) (Fusarium oxysporum [13]): 2 mm
inhibition zone (IZ) (Aspergillus flavus [14]): 8 mm
inhibition zone (IZ) (Salmonella typhi [15]): 5 mm
inhibition zone (IZ) (Escherichia coli [16]): 6 mm
inhibition zone (IZ) (Escherichia coli [18]): 2 mm
inhibition zone (IZ) (Talaromyces funiculosus [19]): 10 mm
Activity [20]: 0.6%
Activity [21]: 0.3%
inhibition zone (IZ) (Salmonella typhi [22]): 12 mm
inhibition zone (IZ) (Salmonella typhi [23]): 7 mm
Activity (Escherichia coli [24]): inactive
inhibition zone (IZ) (Alternaria macrospora [25]): 6 mm
